Screens as filed in PubChem BioAssay.
Calb biofilm kill – kills Candida albicans biofilms; C. albicans biofilm + clotrimazole, Alamar Blue; inhibition, % at 6 µM; hit rate 0.14% among 85,000;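 active means inhibition above 20%; inactive means inhibition below 20%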;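 further: preformed 24 hr biofilms exposed to compound for 48 hr; 0% = biofilm without compound and 100% = blank killed by clotrimazole plus chlorhexidine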
bCat KO growth – beta-catenin-lacking colon tumor cell growth suppression | HCT116 beta-catenin knockout viability, CellTiter-Glo, 60 h; hits give low values | viability, % at 10 µM | hit rate 1.5% among 140,000 | AID 818;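 active means viability at or under a set limit, the compound median less 4 SD, cut at about 6% in these data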;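 further: 0% = Hyamine 1622 control at 20 µM and 100% = untreated cell control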
Fibroblast inh – blocks proliferation of human lung fibroblasts | LL 47 human lung fibroblast viability, ATP luminescence; hits give low values | viability, % at 10 µM | hit rate 1.1% among 85,000;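 active means viability at or below 50% in the single dose screen; inactive means viability above 50%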;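 further: compound exposure lasted 72 h before the ATP readout; 100% = median luminescence of untreated cell-only wells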
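test system = LL 47 human lung fibroblasts | amount = 1,150 fibroblasts seeded per well | medium = 15% FBS in IMEM | times = overnight cell rest, 72 h compound treatment at 37 °C | measured by = CellTiter-Glo luminescence measuring cellular ATP | read-out = viability percentage against median untreated-cell control | benchmarks = cell-only wells, no compound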
HUVEC prolif 384 – human endothelial cell proliferation inhibition; AID 648; HUVEC proliferation, CellTiter-Glo luminescence, 72 h; hits give low values; hit rate 1.1% among 86,000; viability, % at 10 µM (by protocol);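 active means viability at or below 30%; inactive means viability above 30%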;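 further: 100% = median luminescence of DMSO-only cell control wells on each plate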
H69AR inhibit – blocks growth of human H69AR lung tumor cells. H69AR lung tumor viability, ATP luminescence, 72 h; hits give low values. viability, % at 10 µM. hit rate 6% among 85,000. AID 598;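 active means viability at or below 40%; inactive means viability above 40%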;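 further: multidrug resistant small cell line overexpressing MRP-1 efflux transporter; 100% = mean luminescence of untreated control wells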
PTEN del growth – PTEN-deleted cell growth suppression. HCT116 PTEN-null viability, CellTiter-Glo, 60 h; hits give low values. viability, % at 10 µM. hit rate 1.2% among 140,000;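 active means viability at or below a set limit, 4 SD under the median of all tested compounds, cut at about 3.7% in these data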;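 further: PTEN knockout HCT116 line with beta catenin targeted HCT116 as companion control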
* marks the source's active call; other numbers are inactive results; / = no result given. The sample as a whole holds a higher share of hits than the screen did.

SMILES | Calb biofilm kill | bCat KO growth | Fibroblast inh | HUVEC prolif 384 | H69AR inhibit | PTEN del growth
OCCN1CCN(Cc2cc(Cl)c3cccnc3c2O)CC1 | 4 | 9 | 54 | 81 | 37* | 9
CCOC(=O)CN1C(=O)CN(c2ccc(C)cc2)C1=O | / | 105 | / | / | / | 94
Cc1scc(C(=O)N/N=C/c2ccc(Cl)s2)c1C | / | 35 | / | / | / | 43
CC(C)(C)c1cc(NC(=O)c2cccnc2)no1 | -1 | 103 | 98 | 95 | 106 | 98
Cn1c(=O)c(C(=O)COC(=O)c2cc(-c3ccco3)nc3ccccc23)c(N)n(CC2CC2)c1=O | / | 39 | / | / | / | 36
COc1cc(/C=C/C(=O)O)cc(S(=O)(=O)Nc2cccc(SC)c2)c1OC | / | 100 | / | / | / | 98
O=S(=O)(Nc1nc(-c2sccc2Cl)cs1)c1cc(Cl)ccc1Cl | / | 95 | / | / | / | 95
CN(Cc1ccccc1)C(=O)CSc1nnc(-c2ccco2)n1-c1ccccc1 | -4 | 97 | 91 | 92 | 62 | 94
Oc1c(C(Nc2nc3ccccc3s2)c2ccco2)ccc2cccnc12 (stereo not given) | 8 | 13 | 17* | 4.5* | 44 | 15
Cc1cccc(-c2nnc3n2N=C(c2ccccc2)CS3)c1 | 5 | 102 | 91 | 97 | 36* | 83
CCNC(=S)N/N=C/c1cccc(OCc2c(F)cccc2Cl)c1 | / | 61 | / | / | / | 62
CC(C)(C)c1nn(-c2ccccc2)c2[nH]c(=O)c(CNCc3ccco3)cc12 | 1 | 36 | 100 | 44 | 7.8* | 24
Cc1nc2ccccc2c2oc(C(=O)NC3CC3)cc12 | 5 | 97 | 99 | 71 | 69 | 102
CC(=O)Nc1ccc(Cl)cc1C(=O)O | 7 | 88 | 96 | 95 | 96 | 88
CCOc1cc(/C=N/NC(=O)Cn2nc([N+](=O)[O-])cc2C)cc(Br)c1OCc1ccccc1F | 4 | 19 | 51 | 30* | 8.3* | 13
Cc1cc2c(cc(C(=O)OCC(=O)NCc3cccs3)n2C(C)C)o1 | 9 | 12 | 69 | 53 | 27* | 18
CC(C)(C)c1cc(NC(=O)c2cc(F)c(F)c(F)c2F)no1 | 6 | 30 | 50 | 69 | 35* | 32
Cc1ccc(C2(C(F)(F)F)NC(=O)N3CCN=C3S2)cc1 (stereo not given) | -6 | 61 | 63 | 82 | 22* | 66
CCCn1c(N2CCN(S(=O)(=O)Cc3ccccc3)CC2)nc2ccccc21 | 2 | 90 | 57 | 77 | 39* | 90
Cc1ccccc1NC(=O)/C(=C/c1ccco1)c1ccccc1 | 3 | 85 | 101 | 114 | 41 | 87
COc1ccc(C(=O)OC2CCN(c3ncc(C(F)(F)F)cc3Cl)CC2)cc1 | / | 3.4* | / | / | / | 57
Cc1ccc(C2C=C(c3ccccc3OC(F)F)Nc3ncnn32)cc1 (stereo not given) | 2 | 83 | / | 93 | 76 | 82
O=C(COC(=O)C1CCCCC1)Nc1ccc(N2CCCCC2)cc1 | 5 | 92 | 95 | 98 | 38* | 99
O=S(=O)(Nc1cccc2cccnc12)c1ccc(S(=O)(=O)N2CCCC2)cc1 | 11 | 9 | 57 | 54 | 6.0* | 3.8*
Cc1ccc(C=Nc2ccccc2C(N)=O)cc1 | -1 | 27 | 54 | 55 | 22* | 24
SMILES | Calb biofilm kill | bCat KO growth | Fibroblast inh | HUVEC prolif 384 | H69AR inhibit | PTEN del growth
Cc1nc(N)c(C#N)c(-c2ccccc2)c1C | 4 | 89 | 104 | 79 | 83 | 86
CC1CCCN(S(=O)(=O)c2ccc(S(=O)(=O)N3CCC4(CC3)OCCO4)cc2)C1 (stereo not given) | / | 91 | / | / | / | 84
FC(F)Sc1ccc(NC(=S)NC2CCCCC2)cc1 | 6 | 59 | 96 | 49 | 18* | 29
COc1ccc(C(C(=O)NC2CCCCC2)N(C(=O)CCl)c2ccc(OC)cc2)cc1 (stereo not given) | / | 1.4* | / | / | / | 0.8*
COc1ccc2c(c1)C1(Nc3ccccc3-c3nc4ccccc4n31)C(=O)N2C (stereo not given) | 5 | 86 | / | 88 | 37* | 77
C=CCOC(=O)C1=C(C)NC(SCC(=O)Nc2nccs2)=C(C#N)C1c1cccs1 (stereo not given) | 14 | 71 | 95 | 18* | 28* | 59
Cc1ccc(OCc2nc(C#N)c(NCCCn3ccnc3)o2)cc1 | 2 | 91 | 101 | 90 | 100 | 91
CC1=CC(C)(C)N(S(=O)(=O)c2ccc(C)cc2)c2ccccc21 | -1 | 18 | 52 | 63 | 28* | 16
Cc1ccccc1OCCNC(=O)CSc1ccc(C(F)(F)F)cc1[N+](=O)[O-] | / | 98 | / | / | / | 99
Nc1ccc2c(c1)sc1ccccc12 | / | 94 | / | / | / | 99
Cn1c(CCN2CCCCC2)nc2cc(NS(=O)(=O)c3ccc(F)cc3)ccc21 | 3 | 19 | 94 | 107 | 22* | 42
CC(C)c1nc2oc3c(NCC4CCCO4)ncnc3c2c2c1COC(C)(C)C2 (stereo not given) | 10 | 67 | 99 | 87 | 36* | 70
FC(F)(F)c1nnc2c(Sc3ccc(Cl)cc3)nc3ccccc3n12 | / | 2.8* | / | / | / | 6
Cn1cc(/C=N/n2cnc3scc(-c4ccccc4)c3c2=O)c2ccccc21 | 8 | 14 | 51 | 38 | 28* | 12
CCOC(=O)c1c(NC(=O)CSc2nc3ccccc3c(=O)n2-c2ccccc2)sc(C(C)=O)c1C | / | 69 | / | / | / | 80
CCCC(=O)NC(c1ccco1)c1cc(Cl)c2cccnc2c1O (stereo not given) | 12 | 6.0* | 3.1* | 12* | 0.9* | 7
CCOC(=O)c1ccccc1NC(=O)Cn1cnc2c(cnn2C(C)(C)C)c1=O | 0 | 82 | 95 | 82 | 37* | 83
Cc1cc(C)c2nc(SCC(=O)NCCC3=CCCCC3)cc(C)c2c1 | / | 80 | / | / | / | 77
Clc1ccc(-n2nnnc2Sc2ncnc3sccc23)cc1 | 2 | / | 48* | 4.6* | 2.0* | /
O=C(/C=C/Sc1ccccc1)c1ccccc1 | 2 | 2.1* | 8.3* | 45 | 2.2* | 1.4*
CCn1c(SCC(=O)NC(=O)NCc2ccco2)nc2sc(C)c(C)c2c1=O | / | 88 | / | / | / | 96
CCOC(=O)c1sc(NC(=O)c2c(C)nn(Cc3ccccc3)c2C)cc1C | 5 | 19 | 94 | 60 | 13* | 6
CCc1nc2ccccc2n1CCC(C)C | 8 | 90 | 97 | 93 | 91 | 94
COc1cccc(C(=O)Nc2nnc(-c3ccc(F)cc3)o2)c1 | 10 | / | 91 | 56 | 37* | /
c1ccc(Cn2nnc3c(NCc4ccc5c(c4)OCO5)nc(C4CC4)nc32)cc1 | 5 | 17 | 88 | 67 | 63 | 12
CC(C(=O)Nc1cc([N+](=O)[O-])ccc1Cl)N1CCN(c2ccc(O)cc2)CC1 (stereo not given) | / | 85 | / | / | / | 93
